According to ChEMBL document CHEMBL4138314, “Synthesis and Evaluation of N-Phenyl-3-sulfamoyl-benzamide Derivatives as Capsid Assembly Modulators Inhibiting Hepatitis B Virus (HBV)” (J Med Chem, 2018):
≈ marks a conversion by molar mass, not a printed value. Calls of active or inactive are those of the source. No cut-off for these calls is given here.

Key:
[1] = molecular target: 5-hydroxytryptamine receptor 2B (Homo sapiens, UniProt P41595); assay: Antagonist activity at 5-HT2B (unknown origin); type: functional
Method in brief: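 Receptor/ion channel/transporter panel of 80 targets screened at 10 µM, giving percent effect at 5-HT2B; follow-up 5-HT2B functional testing in agonist and antagonist modes, with antagonist IC50 determined.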

Cytochrome P450 2C9 = Cytochrome P450 2C9 (Homo sapiens, UniProt P11712); assay: Inhibition of CYP2C9 (unknown origin); type: ADME
[2] = Cmax in C57BL/6 mouse at 50 mg/kg, sc by LC-MS/MS analysis; type: ADME, organism-based; parameters: dose 50 mg/kg, route subcutaneous; conditions: in vivo
[3] = molecular target: Core antigen (Hepatitis B virus) (UniProt Q03732); assay: Induction of HBV Maleimidyl BoDIPY-FL-labeled capsid Cp*150 mutant aggregation incubated for 30 mins measured every 10 secs for 30 mins by fluorescence quenching assay
[4] = Kinetic solubility of the compound at pH 7.4 after 4 hrs by UPLC-UV analysis; type: physicochemical; conditions: buffer, read-out: Kinetic_solubility
[5] = Plasma concentration in humanized mouse at 50 mg/kg, sc after 24 hrs by LC-MS/MS analysis; type: ADME, organism-based
[6] = Clearance in C57BL/6 mouse at 2.5 mg/kg, iv by LC-MS/MS analysis; type: ADME, organism-based; conditions: in vivo
Method in brief: (§1)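 Single-dose PK in C57BL/6 mice after intravenous or oral dosing, with oral doses of 10 and 50 mg/kg; plasma clearance and volume of distribution taken from the i.v. arm.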

[7] = AUC (0 to last) in C57BL/6 mouse at 2.5 mg/kg, iv by LC-MS/MS analysis; type: ADME, organism-based; parameters: dose 2.5 mg/kg, route intravenous, time 0 - last; conditions: in vivo
[8] = Unbound fraction in mouse plasma; type: ADME, cell-free
[9] = AUC (0 to infinity) in humanized mouse at 50 mg/kg, sc measured on day 1 post dose by LC-MS/MS analysis; type: ADME, organism-based; parameters: dose 50 mg/kg, time infinity, route subcutaneous; conditions: in vivo
[10] = Tmax in humanized mouse at 200 mg/kg, sc for 8 days measured on day 8 post last dose by LC-MS/MS analysis; type: ADME, organism-based; conditions: in vivo
HBV genotype D [11] = assay: Antiviral activity against HBV genotype D infected in chimeric mouse with humanized liver assessed as reduction in HBeAg level at 200 mg/kg, sc qd for 28 days; type: functional, organism-based; conditions: hepatitis B virus genotype D
Method in brief: (§2)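 HBV genotype D-infected humanized-liver chimeric mice (≥70% human hepatocyte replacement) were dosed once daily for 28 days at 200 mg/kg s.c., with oral saline and oral entecavir 0.03 mg/kg as controls. Serum HBeAg and HBsAg were followed over the study.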

[12] = Inhibition of sodium channel (unknown origin); parameters: species or system Homo sapiens
[13] = AUC (0 to last) in C57BL/6 mouse at 50 mg/kg, po by LC-MS/MS analysis; type: ADME, organism-based; parameters: dose 50 mg/kg, route oral, time 0 - last; conditions: in vivo; method in brief: as §1
[14] = Half life in humanized mouse at 50 mg/kg, sc for 8 days measured on day 8 post last dose by LC-MS/MS analysis; type: ADME, organism-based; conditions: in vivo
Cytochrome P450 2C19 = Cytochrome P450 2C19 (Homo sapiens, UniProt P33261); assay: Inhibition of CYP2C19 (unknown origin); type: ADME
[15] = Half life in humanized mouse at 50 mg/kg, sc measured on day 1 post dose by LC-MS/MS analysis; type: ADME, organism-based; conditions: in vivo
[16] = Drug uptake in C57BL/6 mouse plasma at 50 mg/kg, sc after 24 hrs by LC-MS/MS analysis; type: ADME, organism-based
Method in brief: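 C57BL/6 mice dosed subcutaneously once at 50 mg/kg, given to bypass first-pass metabolism; compound measured in plasma (ng/mL) and liver (ng/g) 24 h after dosing.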

Cytochrome P450 1A2 = molecular target: T1, Cytochrome P450 1A2 (Homo sapiens, UniProt P05177); assay: Inhibition of CYP1A2 (unknown origin); type: ADME
T1 sequence (P05177 whole entry): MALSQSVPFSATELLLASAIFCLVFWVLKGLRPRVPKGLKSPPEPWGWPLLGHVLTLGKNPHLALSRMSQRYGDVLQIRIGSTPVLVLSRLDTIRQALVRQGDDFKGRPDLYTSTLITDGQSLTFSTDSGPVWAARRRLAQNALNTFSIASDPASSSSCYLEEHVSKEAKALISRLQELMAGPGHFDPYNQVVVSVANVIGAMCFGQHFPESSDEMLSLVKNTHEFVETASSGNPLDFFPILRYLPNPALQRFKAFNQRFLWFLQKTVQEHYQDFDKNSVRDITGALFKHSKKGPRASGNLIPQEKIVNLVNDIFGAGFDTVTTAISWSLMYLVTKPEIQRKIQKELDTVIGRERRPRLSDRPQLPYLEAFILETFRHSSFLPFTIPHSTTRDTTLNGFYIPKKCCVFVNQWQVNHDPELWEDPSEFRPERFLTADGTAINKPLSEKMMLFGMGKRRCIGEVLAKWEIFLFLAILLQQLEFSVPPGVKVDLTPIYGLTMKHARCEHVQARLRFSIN

Salmonella typhimurium = assay: Genotoxicity in Salmonella typhimurium by Ames test; type: toxicity, organism-based; conditions: salmonella enterica subsp. enterica serovar typhimurium
[17] = AUC (0 to 8 hrs) in humanized mouse at 50 mg/kg, sc measured on day 1 post dose by LC-MS/MS analysis; type: ADME, organism-based; parameters: dose 50 mg/kg, time < 8 hr, route subcutaneous; conditions: in vivo
Cytochrome P450 3A4 = Cytochrome P450 3A4 (Homo sapiens, UniProt P08684); assay: Inhibition of CYP3A4 (unknown origin); type: ADME
Cytochrome P450 2C8 = molecular target: T2, Cytochrome P450 2C8 (Homo sapiens, UniProt P10632); assay: Inhibition of CYP2C8 (unknown origin); type: ADME
T2 sequence (P10632 whole entry): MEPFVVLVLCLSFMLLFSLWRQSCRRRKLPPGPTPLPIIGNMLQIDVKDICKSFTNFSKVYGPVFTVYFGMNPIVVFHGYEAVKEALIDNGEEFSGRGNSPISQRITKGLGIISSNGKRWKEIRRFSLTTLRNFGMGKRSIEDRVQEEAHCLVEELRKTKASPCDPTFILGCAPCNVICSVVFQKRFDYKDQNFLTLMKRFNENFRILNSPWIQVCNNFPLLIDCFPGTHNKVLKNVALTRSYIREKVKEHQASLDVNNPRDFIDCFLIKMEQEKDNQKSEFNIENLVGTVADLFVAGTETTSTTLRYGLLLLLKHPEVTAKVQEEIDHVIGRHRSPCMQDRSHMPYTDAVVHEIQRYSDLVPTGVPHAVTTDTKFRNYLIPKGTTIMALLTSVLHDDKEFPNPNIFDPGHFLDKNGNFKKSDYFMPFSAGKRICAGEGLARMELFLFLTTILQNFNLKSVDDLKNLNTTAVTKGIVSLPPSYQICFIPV

HBV genotype D [18] = assay: Antiviral activity against HBV genotype D infected in chimeric mouse with humanized liver assessed as reduction in HBsAg level at 200 mg/kg, sc qd for 28 days; type: functional, organism-based; conditions: hepatitis B virus genotype D; method in brief: as §2
[19] = Drug metabolism in human liver microsomes at 1 uM after 15 mins by LC-MS/MS analysis; type: ADME, microsome; conditions: read-out: Drug metabolism
Method in brief: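 Compound incubated 15 min with human or mouse liver microsomes; stability expressed as percent turnover (metabolised) at 15 min.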

[20] = AUC (0 to last) in C57BL/6 mouse at 50 mg/kg, sc by LC-MS/MS analysis; type: ADME, organism-based; parameters: dose 50 mg/kg, time 0 - last, route subcutaneous; conditions: in vivo
[21] = Half life in humanized mouse at 200 mg/kg, sc for 8 days measured on day 8 post last dose by LC-MS/MS analysis; type: ADME, organism-based; conditions: in vivo
[22] = Cmax in humanized mouse at 200 mg/kg, sc for 8 days measured on day 8 post last dose by LC-MS/MS analysis; type: ADME, organism-based; parameters: dose 200 mg/kg, route subcutaneous; conditions: in vivo

Sequence of Cytochrome P450 2C9 (P11712 whole entry): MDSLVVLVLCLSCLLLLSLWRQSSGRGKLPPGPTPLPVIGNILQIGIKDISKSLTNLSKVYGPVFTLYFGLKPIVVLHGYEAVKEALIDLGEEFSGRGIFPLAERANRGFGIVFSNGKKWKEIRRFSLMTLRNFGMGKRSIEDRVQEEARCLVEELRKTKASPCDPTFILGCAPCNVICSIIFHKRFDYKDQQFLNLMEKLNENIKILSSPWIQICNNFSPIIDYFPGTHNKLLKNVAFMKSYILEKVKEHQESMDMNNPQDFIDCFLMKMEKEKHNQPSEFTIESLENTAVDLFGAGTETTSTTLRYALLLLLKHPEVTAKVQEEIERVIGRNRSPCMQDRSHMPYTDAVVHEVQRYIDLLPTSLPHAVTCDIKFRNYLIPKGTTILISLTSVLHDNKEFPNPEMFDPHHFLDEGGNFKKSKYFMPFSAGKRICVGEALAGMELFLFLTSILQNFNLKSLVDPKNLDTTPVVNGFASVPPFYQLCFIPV
Sequence of Cytochrome P450 3A4 (P08684 whole entry): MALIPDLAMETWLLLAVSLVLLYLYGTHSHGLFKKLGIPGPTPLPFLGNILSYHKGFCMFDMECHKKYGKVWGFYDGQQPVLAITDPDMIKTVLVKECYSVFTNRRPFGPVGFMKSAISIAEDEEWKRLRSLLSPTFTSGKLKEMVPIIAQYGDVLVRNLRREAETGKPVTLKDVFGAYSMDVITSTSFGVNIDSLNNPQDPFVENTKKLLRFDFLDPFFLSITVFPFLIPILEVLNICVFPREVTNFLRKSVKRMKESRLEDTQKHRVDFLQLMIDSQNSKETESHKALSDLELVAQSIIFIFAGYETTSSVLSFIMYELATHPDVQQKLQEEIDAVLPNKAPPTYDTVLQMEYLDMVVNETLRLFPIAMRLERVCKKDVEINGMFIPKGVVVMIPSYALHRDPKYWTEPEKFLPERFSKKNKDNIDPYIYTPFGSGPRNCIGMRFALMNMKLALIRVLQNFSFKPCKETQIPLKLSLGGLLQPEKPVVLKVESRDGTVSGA
Sequence of Cytochrome P450 2C19 (P33261 whole entry): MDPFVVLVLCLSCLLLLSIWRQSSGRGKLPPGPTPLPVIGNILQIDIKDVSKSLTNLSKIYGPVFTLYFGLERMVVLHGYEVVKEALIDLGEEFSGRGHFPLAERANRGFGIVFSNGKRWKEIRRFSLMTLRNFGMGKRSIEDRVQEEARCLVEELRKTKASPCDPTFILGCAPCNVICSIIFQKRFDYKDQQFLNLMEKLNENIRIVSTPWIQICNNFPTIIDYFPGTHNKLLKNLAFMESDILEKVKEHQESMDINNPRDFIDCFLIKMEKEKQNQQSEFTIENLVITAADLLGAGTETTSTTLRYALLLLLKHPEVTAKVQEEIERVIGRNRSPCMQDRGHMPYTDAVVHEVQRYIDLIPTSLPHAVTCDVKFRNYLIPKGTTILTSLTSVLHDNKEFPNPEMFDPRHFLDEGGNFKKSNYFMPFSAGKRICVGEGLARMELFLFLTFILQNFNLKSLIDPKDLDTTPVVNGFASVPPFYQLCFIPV
Sequence of Core antigen (Hepatitis B virus) (Q03732 as listed by the source): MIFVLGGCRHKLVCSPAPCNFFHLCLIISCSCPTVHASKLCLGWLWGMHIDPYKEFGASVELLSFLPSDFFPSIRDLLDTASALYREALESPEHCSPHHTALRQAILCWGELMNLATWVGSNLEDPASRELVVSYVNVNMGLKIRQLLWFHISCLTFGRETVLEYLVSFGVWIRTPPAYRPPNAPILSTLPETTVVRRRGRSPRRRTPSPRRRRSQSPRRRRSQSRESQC
Sequence of 5-hydroxytryptamine receptor 2B (P41595 whole entry): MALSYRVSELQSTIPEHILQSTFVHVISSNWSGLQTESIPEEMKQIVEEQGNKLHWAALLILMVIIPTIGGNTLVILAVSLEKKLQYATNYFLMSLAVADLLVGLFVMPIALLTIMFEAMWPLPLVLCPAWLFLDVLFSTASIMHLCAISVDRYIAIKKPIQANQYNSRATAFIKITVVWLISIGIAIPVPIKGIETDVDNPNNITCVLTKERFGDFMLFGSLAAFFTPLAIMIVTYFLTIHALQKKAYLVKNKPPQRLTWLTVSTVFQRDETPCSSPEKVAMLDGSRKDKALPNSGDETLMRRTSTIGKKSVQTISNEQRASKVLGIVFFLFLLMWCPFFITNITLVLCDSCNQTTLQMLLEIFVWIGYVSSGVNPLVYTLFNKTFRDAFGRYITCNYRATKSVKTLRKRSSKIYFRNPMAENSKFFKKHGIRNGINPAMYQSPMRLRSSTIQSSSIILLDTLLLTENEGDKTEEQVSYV

Compound `Cc1cc(NC(=O)c2cccc(S(=O)(=O)N[C@H]3CCOC3)c2)ccc1F` has an IC50 [1] of 4 to 5.6 µM, an IC50 (Cytochrome P450 2C9) greater than 10 µM and a Cmax [2] of 3370 ng/mL. The Activity [3] was “Active”, the solubility kinetic at 4 h [4] was 82 µM (≈ 31 µg/mL) and the concentration at 24 h [5] was 167 ng/mL. It also gave a clearance [6] of 34 mL/min/kg, an AUC(0-t) [7] of 1240 ng·h/mL and a fraction unbound [8] of 0.126. The AUC(0-inf) [9] was 4780 ng·h/mL, the Tmax [10] was 1 h and the Activity (HBV genotype D [11]) was “inactive”. The IC50 [12] was greater than 10 µM, the AUC(0-t) [13] was 16400 ng·h/mL and the half-life [14] was 372 min. The IC50 (Cytochrome P450 2C19) was greater than 10 µM, the half-life [15] was 66 min and the concentration at 24 h [16] was 102 ng/mL. For the same compound, the IC50 (Cytochrome P450 1A2) was greater than 10 µM, the Activity (Salmonella typhimurium) was “Non-Toxic” and the AUC(0-t) at 8 h [17] was 4750 ng·h/mL. The IC50 (Cytochrome P450 3A4) was greater than 10 µM, the IC50 (Cytochrome P450 2C8) was greater than 10 µM and the Activity (HBV genotype D [18]) was “inactive”. It also gave a metabolised at 0.25 h, 1 µM [19] of 26%, an AUC(0-t) [20] of 16900 ng·h/mL and a half-life [21] of 726 min. The Cmax [22] was 7700 ng/mL.
